In PubChem BioAssay:
Activity calls are given as the source filed them.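 Rule for the calls, unless noted: active = GFP response above 150% of the DMSO level; inconclusive = fewer than 70 events counted for a yeast strain; inactive = the rest.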

Columns and labels:
[1] = RPL19A-GFP modulators, yeast TOR pathway, confirmation, cell-based, S. cerevisiae, flow cytometry, cherry picks, mother/daughter gates (AID 2270;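 active = GFP response below 50% of the DMSO control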); conditions: S. cerevisiae RPL19A-GFP strain, 3 h, at 10 µM, stronger effect = lower value, 100 = same GFP as DMSO wells
[2] = LAP4-GFP expression modulators in yeast, confirmation, cell-based, cherry picks, flow cytometry, mother/daughter gates (AID 2271;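 active = GFP response above 150% of the DMSO control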;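 note: ratio of sample to DMSO plate mean so 100% equals DMSO level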); conditions: S. cerevisiae LAP4-GFP strain, 3 h, at 10 µM, stronger effect = higher value, 100 means same as DMSO control
Method in brief: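 Test system: GFP-fusion yeast strain / Amount: 0.2 OD600 cells / Buffer or medium: SC medium / Dosing: 10 µM single dose / Incubation: compound exposure 3 h at 30 °C, end-over-end rotation / Detection: HT flow cytometry, GFP fluorescence channel / Evaluation: median GFP fluorescence as percent of plate-mean DMSO wells / Control set: DMSO-only negative wells, rapamycin 400 ng/mL positive wells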

[3] = modulators of MEP2-GFP levels in yeast, confirmation, S. cerevisiae, flow cytometry GFP, cherry picks (AID 2272;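 active = GFP response above 150% of the DMSO control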;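 note: ratio of well signal to plate DMSO mean so 100% equals DMSO level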); conditions: S. cerevisiae MEP2-GFP strain, 3 h, at 10 µM, stronger effect = higher value
[4] = AGP1-GFP expression modulators, hit retest, confirmation, cell-based, flow cytometry, S. cerevisiae, cherry picks (AID 2273);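 note: median GFP channel fluorescence over the whole cell population gate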; conditions: S. cerevisiae AGP1-GFP strain, 3 h, at 10 µM
[5] = modulators of CIT2-GFP expression in yeast, confirmation, S. cerevisiae, GFP fusion, cherry picks, mother/daughter gates (AID 2274); conditions: S. cerevisiae CIT2-GFP strain, flow cytometry, 3 h, at 10 µM, stronger effect = higher value
[6] = measured here: daughter cell gate
[7] = measured here: mother cell gate
[8] = measured here: daughter cell gate response
[9] = measured here: mother cell gate response

| Structure (SMILES) | GFP response vs DMSO [1] | GFP response vs DMSO [1, 6] [%] | GFP response vs DMSO [1, 7] [%] | GFP response relative to DMSO [2] | GFP response relative to DMSO [2, 8] [%] | GFP response relative to DMSO [2, 9] [%] | GFP response vs DMSO [3] | GFP response, % of DMSO [4] | GFP response, % of DMSO [5] | GFP response, % of DMSO [5, 6] [%] | GFP response, % of DMSO [5, 7] [%] |
| --- | --- | --- | --- | --- | --- | --- | --- | --- | --- | --- | --- |
| COc1cc(/C=C2\N=C(c3ccccc3)OC2=O)ccc1OC(C)=O | 94.9% (inactive) | 93.5 | 96.3 | 101% (inactive) | 98.2 | 102 | 112% (inactive) | 107% (inactive) | 113% (inactive) | 111 | 113 |
| CCOc1ccc(NC2=C(Cl)C(=O)N(Cc3ccccc3)C2=O)cc1 | 98.2% (inactive) | 98.3 | 100 | 102% (inactive) | 96.5 | 102 | 99.5% (inactive) | 95.8% (inactive) | 96.4% (inactive) | 98.3 | 94.5 |
| COC(=O)c1ccc(/C=N/NC(=O)c2cccc(F)c2)cc1 | 99.9% (inactive) | 99.3 | 98.6 | 103% (inactive) | 102 | 101 | 104% (inactive) | 99.3% (inactive) | 99.3% (inactive) | 100 | 99.1 |
| CCC(C)(C)NC(=O)C(c1cccs1)N(CC1CCCO1)C(=O)Cn1nnc2ccccc21 (configuration not stated) | 95.3% (inactive) | 95.9 | 94.4 | 98.9% (inactive) | 96 | 99.5 | 101% (inactive) | 102% (inactive) | 101% (inactive) | 105 | 102 |
| Cc1cccc(CN2CCSc3sccc3C2=O)c1 | 96.8% (inactive) | 95.7 | 96.5 | 125% (inactive) | 127 | 126 | 131% (inactive) | 98.2% (inactive) | 112% (inactive) | 114 | 109 |
| Cc1cc(N2CCC(C)CC2)n2ncc(-c3ccccc3)c2n1 | 99.9% (inactive) | 98.7 | 100 | 96.2% (inactive) | 94.1 | 98.3 | 97.8% (inactive) | 101% (inactive) | 102% (inactive) | 99.7 | 101 |
| Clc1cnc(N/N=C/c2cccs2)c(Cl)c1 | 105% (inactive) | 100 | 103 | 178% (active) | 158 | 172 | 126% (inactive) | 98.2% (inactive) | 103% (inactive) | 110 | 97.1 |
| CC(C)c1ccc(C(=O)N/N=C/c2cccc(Cl)c2Cl)cc1 | 93.4% (inactive) | 88 | 92.6 | 112% (inactive) | 110 | 116 | 103% (inactive) | 95.7% (inactive) | 87.2% (inactive) | 83 | 85.8 |
| O=C(Nc1nnc(-c2ccc(F)cc2)o1)c1cccc([N+](=O)[O-])c1 | 102% (inactive) | 97 | 101 | 157% (active) | 169 | 152 | 110% (inactive) | 97% (inactive) | 101% (inactive) | 103 | 99.3 |
| Cc1nc(C)c(-c2csc(NCCc3ccccc3)n2)s1 | 96.7% (inactive) | 96.4 | 95.9 | 112% (inactive) | 105 | 113 | 112% (inactive) | 96.6% (inactive) | 108% (inactive) | 110 | 107 |
| COC(=O)Cc1ccc(OCc2ccc(Cl)nc2)cc1 | 97.8% (inactive) | 97.5 | 98.6 | 107% (inactive) | 107 | 106 | 97.5% (inactive) | 101% (inactive) | 95% (inactive) | 94.6 | 94.5 |
| O=C(NNC1=NCCC1)c1cccc(Br)c1 | 98% (inactive) | 98.5 | 97.9 | 100% (inactive) | 97.9 | 99.5 | 99.5% (inactive) | 97.5% (inactive) | 96.4% (inactive) | 96.4 | 94.5 |
| COc1ccc(C2CC(c3c(-c4ccccc4)c4cc(Cl)ccc4[nH]c3=O)=NN2S(C)(=O)=O)cc1OC (configuration not stated) | 99.6% (inactive) | 101 | 98.5 | 91.5% (inactive) | 92.8 | 89.7 | 96.2% (inactive) | 98.3% (inactive) | 99.7% (inactive) | 99.1 | 98.5 |
| CCC(Sc1nc(=O)cc(N)n1-c1ccccc1)C(=O)Nc1cc(C)on1 (configuration not stated) | 98.2% (inactive) | 98.8 | 95.3 | 105% (inactive) | 105 | 96.5 | 108% (inactive) | 102% (inactive) | 109% (inactive) | 111 | 104 |
| C[C@@H](C(=O)Nc1nc2ccc(F)cc2s1)N1C(=O)C2CC=CCC2C1=O (some centres not stated) | 98.7% (inactive) | 97.8 | 98.5 | 103% (inactive) | 101 | 104 | 102% (inactive) | 99.7% (inactive) | 101% (inactive) | 100 | 100 |
| O=[N+]([O-])c1ccc(Sc2ccc(Cl)c(Cl)c2)nc1 | 97.1% (inactive) | 96.1 | 96.9 | 98.9% (inactive) | 102 | 100 | 103% (inactive) | 101% (inactive) | 98.6% (inactive) | 99.3 | 99.3 |
| CC(C)(C)c1ccc(C(=O)N/N=C/c2cccc(Cl)c2)cc1 | 96% (inactive) | 96.4 | 95.4 | 100% (inactive) | 101 | 102 | 99.3% (inactive) | 97% (inactive) | 91.7% (inactive) | 92.3 | 92.6 |
